This passage reports Ki and Ratio Ki results from ChEMBL document CHEMBL3792371 (Bioorg Med Chem Lett, 2016).

By pKi is commonly meant −log10 of the Ki, conventionally taken in molar units.

Structures are written as SMILES. pKi: −log10 of the molar value.

The target of assay [1] is Sodium-dependent dopamine transporter (Rattus norvegicus, UniProt P23977). Nature of the assay: Inhibition of DAT in rat striatal synaptosomes assessed as reduction of [3H]dopamine uptake preincubated for 5 mins followed by [3H]dopamine addition measured after 10 mins by liquid scintillation spectrometric method. It is filed as subcellular, Striatum. In short, it runs like this: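 Rat striatum homogenized in ice-cold 0.32 M sucrose with 5 mM NaHCO3 (pH 7.4), spun at 2000g and then 20,000g. Synaptosomes (20 µg protein) were resuspended in oxygenated Krebs'-HEPES buffer (pH 7.4) with pargyline and ascorbic acid. Inhibitor was 0.1 nM–1 mM final (7–9 concentrations), run in duplicate at 34 °C. [3H]DA was 10 nM final. Nonspecific uptake was defined with 10 µM GBR 12909. Reactions were filtered on GF/B filters. Specific uptake was expressed as % of control, n = 3–4 rats.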
Sequence of Sodium-dependent dopamine transporter (P23977 whole entry): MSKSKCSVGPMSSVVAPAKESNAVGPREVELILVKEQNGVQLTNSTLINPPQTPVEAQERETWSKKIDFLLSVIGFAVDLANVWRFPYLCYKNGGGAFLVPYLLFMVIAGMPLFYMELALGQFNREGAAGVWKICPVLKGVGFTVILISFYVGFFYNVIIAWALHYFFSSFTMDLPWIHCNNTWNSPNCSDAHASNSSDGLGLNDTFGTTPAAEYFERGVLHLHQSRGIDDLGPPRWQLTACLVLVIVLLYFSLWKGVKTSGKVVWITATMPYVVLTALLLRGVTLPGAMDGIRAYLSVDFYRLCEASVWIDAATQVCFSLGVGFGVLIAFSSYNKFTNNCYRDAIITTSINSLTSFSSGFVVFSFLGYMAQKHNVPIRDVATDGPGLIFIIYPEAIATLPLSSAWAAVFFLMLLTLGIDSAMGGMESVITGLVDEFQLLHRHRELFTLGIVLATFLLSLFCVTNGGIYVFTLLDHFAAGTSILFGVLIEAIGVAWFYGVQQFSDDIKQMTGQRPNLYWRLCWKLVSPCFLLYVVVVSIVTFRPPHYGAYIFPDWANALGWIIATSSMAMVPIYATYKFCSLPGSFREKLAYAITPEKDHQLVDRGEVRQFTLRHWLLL

Assay [2] concerns the target Sodium-dependent serotonin transporter (Rattus norvegicus, UniProt P31652). Description: Inhibition of SERT in rat striatal synaptosomes assessed as reduction of [3H]5-HT uptake preincubated for 5 mins followed by [3H]5-HT addition measured after 10 mins by liquid scintillation spectrometric method. It is filed as subcellular, Striatum. In short, it runs like this:
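Rat striatal synaptosomes were made as for the DAT assay: 20 µg protein in oxygenated Krebs'-HEPES buffer (pH 7.4) containing pargyline and ascorbic acid. Inhibitor was 0.1 nM–1 mM final (7–9 concentrations), run in duplicate at 34 °C. [3H]5-HT was 10 nM final. Nonspecific uptake was defined with 10 µM fluoxetine. Filters were washed with ice-cold Krebs' buffer containing 1 mM catechol. Specific uptake was expressed as % of control, n = 4 rats.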

Assay [3] has as its target Synaptic vesicular amine transporter (Rattus norvegicus, UniProt Q01827). Description: Inhibition of VMAT2 in rat striatal synaptic vesicle assessed as reduction of [3H]dopamine uptake after 8 mins by liquid scintillation spectrometric method. In short, it runs like this: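 Vesicles prepared from rat striata by sucrose homogenisation, osmotic shock and differential centrifugation. Inhibitor at 0.1 nM–10 mM with 0.1 µM [3H]DA. Filtration, then scintillation counting. n = 3–4 rats.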

For assay [4], the species on record is Rattus norvegicus. Nature of the assay: Selectivity ratio of Ki for SERT in rat striatal synaptosomes to Ki for VMAT2 in rat striatal synaptic vesicle. It is filed as subcellular. In short, it runs like this:
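Ratio of SERT Ki to VMAT2 Ki. […] 10 nM [3H]5-HT then added for 10 min at 34°C. Nonspecific uptake measured with 10 µM fluoxetine. n = 4 rats. VMAT2 Ki from vesicular [3H]DA uptake.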

The species entered for assay [5] is Rattus norvegicus. Nature of the assay: Selectivity ratio of Ki for DAT in rat striatal synaptosomes to Ki for VMAT2 in rat striatal synaptic vesicle. The format is subcellular. In short, it runs like this: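 Ratio of DAT Ki to VMAT2 Ki. […] 10 nM [3H]DA then added for 10 min at 34°C. Nonspecific uptake measured with 10 µM GBR 12909. VMAT2 Ki from vesicular [3H]DA uptake.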

Sequence of Sodium-dependent serotonin transporter (P31652 whole entry): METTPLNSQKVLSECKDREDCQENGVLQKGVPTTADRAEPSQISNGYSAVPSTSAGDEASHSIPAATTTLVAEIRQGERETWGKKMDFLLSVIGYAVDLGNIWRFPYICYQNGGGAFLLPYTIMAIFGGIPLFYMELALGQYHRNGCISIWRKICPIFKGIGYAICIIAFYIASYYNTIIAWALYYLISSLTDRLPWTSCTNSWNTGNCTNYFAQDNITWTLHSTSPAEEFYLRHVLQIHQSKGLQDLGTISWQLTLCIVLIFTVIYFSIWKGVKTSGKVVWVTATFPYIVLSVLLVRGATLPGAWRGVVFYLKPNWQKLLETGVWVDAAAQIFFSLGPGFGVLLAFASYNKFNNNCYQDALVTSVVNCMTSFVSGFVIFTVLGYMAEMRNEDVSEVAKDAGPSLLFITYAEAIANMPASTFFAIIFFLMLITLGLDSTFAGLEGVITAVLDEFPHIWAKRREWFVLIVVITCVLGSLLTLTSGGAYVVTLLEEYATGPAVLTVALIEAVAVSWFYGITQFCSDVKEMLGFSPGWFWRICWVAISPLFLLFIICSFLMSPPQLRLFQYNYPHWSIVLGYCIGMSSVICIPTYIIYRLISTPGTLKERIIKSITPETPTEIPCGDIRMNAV
Sequence of Synaptic vesicular amine transporter (Q01827 whole entry): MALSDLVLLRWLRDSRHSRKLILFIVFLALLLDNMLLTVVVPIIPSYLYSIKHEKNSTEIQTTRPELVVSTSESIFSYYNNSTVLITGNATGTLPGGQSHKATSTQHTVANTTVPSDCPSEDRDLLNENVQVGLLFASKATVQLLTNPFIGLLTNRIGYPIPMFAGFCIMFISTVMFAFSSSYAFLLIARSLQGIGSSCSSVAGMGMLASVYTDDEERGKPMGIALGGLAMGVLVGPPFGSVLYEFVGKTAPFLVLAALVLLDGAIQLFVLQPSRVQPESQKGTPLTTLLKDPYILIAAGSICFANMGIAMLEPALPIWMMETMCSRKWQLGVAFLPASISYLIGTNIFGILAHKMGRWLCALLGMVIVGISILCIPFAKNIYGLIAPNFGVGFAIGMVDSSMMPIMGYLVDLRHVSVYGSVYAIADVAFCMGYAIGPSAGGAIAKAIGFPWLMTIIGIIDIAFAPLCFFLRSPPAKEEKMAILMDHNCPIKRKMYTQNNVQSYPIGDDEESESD

On to `CN1[C@@H](CCc2ccccc2)CCC[C@H]1CCc1ccccc1` [LOBELANE], for which the pKi was 5.98 in assay [1] and 5.44 in assay [2].
For the compound `OC[C@H](O)CN1[C@@H](CCc2ccc(OCCF)cc2)CCC[C@H]1CCc1ccc(OCCF)cc1`, the results for the pKi in assay [1], in assay [3] and in assay [2] were 5.43, 6.92 and 4.48, respectively. In addition, the values for the Ratio Ki in the assay listed under Rattus norvegicus [4] and in the assay listed under Rattus norvegicus [5] were 275 and 30, respectively.
Consider `COc1ccc(CC[C@H]2CCC[C@@H](CCc3ccc(OC)cc3)N2C[C@@H](O)CO)cc1`, for which the values for the pKi in assay [1] and in assay [2] were 5.84 and 5.03, respectively.
In the case of `OC[C@H](O)CN1[C@@H](CCc2ccc(O)cc2)CCC[C@H]1CCc1ccc(O)cc1`, the pKi in assay [1] is 5.84; in assay [3] it was 7.41; in assay [2], 4.89. In addition, the Ratio Ki in the assay filed under Rattus norvegicus [4] amounted to 331.
As to `OC[C@H](O)CN1[C@@H](CCc2ccc(O)cc2)CCC[C@H]1CCc1ccc(OCCF)cc1`, the pKi in assay [1] was 5.26; in assay [3], 7.20; in assay [2], 5.84. In addition, the Ratio Ki in the assay filed under Rattus norvegicus [5] is 87.
Regarding `CN1[C@@H](CCc2ccc(O)cc2)CCC[C@H]1CCc1ccc(OCCF)cc1`, the pKi in assay [1] is 5.53; in assay [3], 7.51; in assay [2] it was 4.98. Moreover, the Ratio Ki in the assay filed under Rattus norvegicus [4] was 335; in the assay listed under Rattus norvegicus [5], 96.
With `FCCOc1ccc(CC[C@H]2CCC[C@@H](CCc3ccc(OCCF)cc3)N2)cc1`, the pKi is 5.78 in assay [1], 7.40 in assay [3] and 6.19 in assay [2].
With `CN1[C@@H](CCc2ccc(O)cc2)CCC[C@H]1CCc1ccc(O)cc1`, the negative logarithm of the Ki (pKi) in assay [1] is 5.87; in assay [3], 7.34; in assay [2], 4.92. In the assay listed under Rattus norvegicus [4], the Ratio Ki came out at 260.
On to `CC(=O)Oc1ccc(CC[C@H]2CCC[C@@H](CCc3ccc(OC(C)=O)cc3)N2)cc1`, for which the pKi in assay [1] was 5.83; in assay [3], 6.66; in assay [2], 5.67.
Consider `Oc1ccc(CC[C@H]2CCC[C@@H](CCc3ccc(OCCF)cc3)N2)cc1`, for which the results for the pKi in assay [1], in assay [3] and in assay [2] were 5.78, 7.49 and 5.98, respectively.
For `CN1[C@@H](CCc2ccc(OCCF)cc2)CCC[C@H]1CCc1ccc(OCCF)cc1`, in that order: 5.46, 6.85 and 5.13.
As to `CC(=O)Oc1ccc(CC[C@H]2CCC[C@@H](CCc3ccc(OC(C)=O)cc3)N2C)cc1`, the values for the pKi in assay [1], in assay [3] and in assay [2] were 5.67, 7.15 and 4.94, respectively. In the assay listed under Rattus norvegicus [4], the Ratio Ki is 163.
For the compound `Oc1ccc(CC[C@H]2CCC[C@@H](CCc3ccc(O)cc3)N2)cc1`, the pKi in assay [1] is 6.06; in assay [3] it was 7.51; in assay [2] it was 5.99.
